Measurements as given in the array DNA melting data of Ke et al. (doi:10.1101/2024.01.08.574731).

How the values were obtained:
[1] = folding enthalpy; higher = less favourable; fluorescence melt of hairpins on a sequencing array, two-state fit; details: sodium 0.088 M
How it was run: (§1)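 Folding enthalpy and melting temperature were estimated with bootstrapped two-state fits and combined across four replicates by inverse-variance weighting, with fitted temperatures raised by 9.35 °C to match UV melts. The data were Cy3 fluorescence of library hairpins, with annealed Cy3 and quencher oligos, on a sequenced MiSeq flow cell in 50 mM Na-HEPES pH 8.0, 25 mM NaCl, imaged in 2.5 °C steps up to 60 °C and normalised to pre-quench Cy3 and control constructs.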

[2] = melting temperature; fluorescence melt of hairpins on a sequencing array, two-state fit, raised by 9.35 °C to match UV melts; details: sodium 0.088 M
How it was run: as §1

Sequence | folding enthalpy [1] [kcal/mol] | Tm [2] [°C]
GTACAGGGAAACCTGCAC ((.((((....)))).)) | -22.4 | 39.7
GTACAGGGAAACTTGTAC (((((.(....).))))) | -30.4 | 39.8
GTACAGGGAAACTTGTGC (.(((.(....).))).) | -16 | 27.9
GTACATCGAAAGATTAC (((.(((....)))))) | -20.3 | 32.1
GTACCACGAAAGTGTAC (((.(((....)))))) | -22 | 42.3
GTACCAGGAAACTGATAC (((.(((....))).))) | -26.6 | 31.4
GTACCAGGAAACTGGTGC (.(((((....))))).) | -43 | 51.4
GTACCCCGAAAGGGATAC (((.(((....))).))) | -19.6 | 46.1
GTACCCCGAAAGGGTAC (((.(((....)))))) | -28.3 | 58.3
GTACCCGAAAGGGAATAC ((((((....)))..))) | -12.4 | 29.7
GTACCCGAAAGGGCGTAC ((((((....)))..))) | -14.3 | 34.2
GTACCCGAAAGGGTTAC ((((((....))).))) | -13.4 | 46.4
GTACCGGGAAACCGATAC (((.(((....))).))) | -27.7 | 40
GTACCGGGAAACTGGTAC (((((.(....).))))) | -33.2 | 51.4
GTACGAGGAAACTTGTAC ((((.((....)).)))) | -37.1 | 44
GTACGCCGAAAGGCTAC (((.(((....)))))) | -15.1 | 47.6
GTACGCGAAAGCGATAC ((((((....))).))) | -13.9 | 48.2
GTACGCGAAAGCGATTAC ((((((....)))..))) | -11.2 | 29.7
GTACGCGAAAGCGTCTAC ((((((....)))..))) | -7.82 | 39.9
GTACGCGAAAGCGTGTAC ((((((....)))..))) | -9.86 | 38
GTACGGAAACGTAC (((((....))))) | -32.4 | 53.7
GTACGGGGAAACCCGCAC ((.((((....)))).)) | -18.6 | 54.3
GTACGGGGAAACCTGTGC (.((.((....)).)).) | -25.8 | 37.3

Sequence | folding enthalpy [1] [kcal/mol] | Tm [2] [°C]
GTACGTCGAAAGACATAC (((.(((....))).))) | -20.1 | 38.4
GTACGTGGAAACGTGTAC ((((..(....)..)))) | -12.3 | 37.4
GTACTACGAAAGTAATAC (((.(((....))).))) | -15.2 | 29.8
GTACTAGAAATAGTAC ((((((....)))))) | -27.2 | 42.4
GTACTCGAAAGAGCTAC ((((((....))).))) | -16.4 | 35
GTACTCGCGAAAGCGTAC (((..(((....)))))) | -11.1 | 30.4
GTACTGAAAAGTAC (((((....))))) | -20.8 | 46.8
GTACTGGGAAACTAGTGC (.(((.(....).))).) | -19.4 | 31.2
GTACTTGGAAACAAGCAC ((.((((....)))).)) | -25.8 | 37.8
GTAGAAGCGAAAGCTTAC (((..(((....)))))) | -11.6 | 30.1
GTAGACCCGAAAGGGTAC (((..(((....)))))) | -9.26 | 32.3
GTAGACCGAAAGGTGTAC (((.(((....))).))) | -36.3 | 50.8
GTAGACCGAAAGGTTAC (((.(((....)))))) | -16.7 | 38.5
GTAGACGAAAGTCCGTAC ((((((....)))..))) | -8.44 | 21
GTAGACGAAAGTCGATAC ((((((....)))..))) | -11.2 | 34.7
GTAGACGAAAGTCTGTAC ((((((....)))..))) | -11.6 | 36.8
GTAGACGGAAACGTCCAC ((.((((....)))).)) | -13.4 | 37.9
GTAGAGCGAAAGCTATAC (((.(((....))).))) | -23.4 | 51.6
GTAGAGCGAAAGCTTAC (((.(((....)))))) | -12.8 | 38.5
GTAGAGGGAAACCCCTAC ((((.((....)).)))) | -20.4 | 39.2
GTAGAGGGAAACCTCTGC (.(((((....))))).) | -23.1 | 45.9
GTAGATACGAAAGTATAC (((..(((....)))))) | -11.6 | 25.4
GTAGATCCGAAAGGATAC (((..(((....)))))) | -11.1 | 30.4
